How the values were obtained:
Format in all cases: functional
SK-MEL-5 [1] = experiment: Antitumor activity against human SK-MEL-5 cells after 48 hrs by SRB assay; conditions: SK-MEL-5, 48 h
Outline: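 NCI60 panel cells grown in RPMI 1640 with 5% FBS and 2 mM L-glutamine, plated at 5000–40,000 cells/well and preincubated 24 h at 37 °C, 5% CO₂. Compound was added from DMSO at five concentrations, 10-fold or 1/2 log dilutions, then incubated 48 h.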

MOLT-4 [2] = experiment: Antitumor activity against human MOLT4 cells after 48 hrs by SRB assay; conditions: MOLT-4, 48 h; for CC50: read-out: pLC50 (the source's name) (converted)
Outline: (§1)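 NCI60 panel in RPMI 1640 with 5% FBS and 2 mM L-glutamine. Cells were plated at 5000–40,000/well by doubling time, held 24 h, then time-zero plates were TCA-fixed. Five concentrations (10-fold or half-log dilutions of DMSO stocks) were applied for 48 h at 37 °C, 5% CO2. Cells were fixed with cold TCA (10% final adherent, 16% suspension) and stained with 0.4% SRB. Bound dye was dissolved in 10 mM Tris and read at 515 nm. GI50, TGI and LC50 were calculated per line.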

[3] = Antitumor activity against human Hs 578T cells after 48 hrs by SRB assay; conditions: for CC50: read-out: LC50 (the source's name); outline: as §1
SK-MEL-5 [4] = experiment: Cytotoxicity against human SK-MEL-5 cells assessed as cellular growth at 10 uM after 48 hrs by SRB assay
Outline: (§2)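 NCI-60 panel lines grown in RPMI 1640 with 5% FBS and 2 mM L-glutamine. Plated at 5000–40,000 cells/well and preincubated 24 h at 37 °C, 5% CO₂, with time-zero plates fixed in TCA. Compounds, dissolved in DMSO and diluted in medium, were applied for 48 h. Cells were TCA-fixed (10% final for adherent, 16% for suspension) and stained with 0.4% SRB in 1% acetic acid. Dye was solubilised in 10 mM Tris base and read at 515 nm; growth was expressed as a percentage of untreated control.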

HL-60(TB) = experiment: Antitumor activity against human HL-60(TB) cells after 48 hrs by SRB assay; conditions: HL-60, 48 h
Outline: (§3)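 NCI60 screen: cells grown in RPMI 1640 with 5% FBS and 2 mM L-glutamine, plated at 5000–40,000 cells/well by doubling time, preincubated 24 h at 37 °C with 5% CO2. Compounds were diluted from DMSO stocks and given for 48 h, at five concentrations for dose response. A time-zero plate was TCA-fixed. Cells were TCA-fixed, stained with 0.4% SRB and read at 515 nm, with growth expressed relative to untreated controls.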

MOLT-4 [5] = experiment: Cytotoxicity against human MOLT4 cells assessed as cellular growth at 10 uM after 48 hrs by SRB assay; outline: as §2
MCF7 = experiment: Antitumor activity against human MCF7 cells after 48 hrs by SRB assay; conditions: MCF7, 48 h; outline: as §1
OVCAR-8 = experiment: Antitumor activity against human OVCAR8 cells after 48 hrs by SRB assay; conditions: OVCAR-8, 48 h; outline: as §1
786-0 [6] = experiment: Antitumor activity against human 786-0 cells after 48 hrs by SRB assay; conditions: 786-0, 48 h; outline: as §1
786-0 [7] = experiment: Cytotoxicity against human 786-0 cells assessed as cellular growth at 10 uM after 48 hrs by SRB assay
Outline: (§4)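 NCI60 single-dose screen of cells in RPMI 1640 with 5% FBS and 2 mM L-glutamine, preincubated 24 h at 37 °C, 5% CO₂. Cells were then exposed 48 h to compound added from DMSO stock. TCA-fixed, stained with 0.4% SRB in 1% acetic acid, dye solubilised in 10 mM Tris base and read at 515 nm. Growth is given as percent of untreated control.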

MDA-MB-231 = experiment: Antitumor activity against human MDA-MB-231 cells after 48 hrs by SRB assay; conditions: MDA-MB-231, 48 h; for CC50: read-out: LC50 (the source's name); outline: as §1
COLO 205 [8] = experiment: Antitumor activity against human COLO205 cells after 48 hrs by SRB assay; conditions: COLO 205, 48 h; outline: as §1
EKVX = experiment: Antitumor activity against human EKVX cells after 48 hrs by SRB assay; outline: as §1
OVCAR-4 = experiment: Cytotoxicity against human OVCAR4 cells assessed as cellular growth at 10 uM after 48 hrs by SRB assay; outline: as §2
HCC 2998 = experiment: Antitumor activity against human HCC2998 cells after 48 hrs by SRB assay; conditions: HCC 2998, 48 h; outline: as §1
ACHN = experiment: Antitumor activity against human ACHN cells after 48 hrs by SRB assay; outline: as §1
NCI-H23 = experiment: Cytotoxicity against human NCI-H23 cells assessed as cellular growth at 10 uM after 48 hrs by SRB assay; outline: as §2
BT-549 = experiment: Antitumor activity against human BT549 cells after 48 hrs by SRB assay; conditions: BT-549, 48 h; outline: as §3
COLO 205 [9] = experiment: Cytotoxicity against human COLO205 cells assessed as cellular growth at 10 uM after 48 hrs by SRB assay; outline: as §4
UACC-257 = experiment: Cytotoxicity against human UACC257 cells assessed as cellular growth at 10 uM after 48 hrs by SRB assay; outline: as §2
NCI-H460 = experiment: Cytotoxicity against human NCI-H460 cells assessed as cellular growth at 10 uM after 48 hrs by SRB assay; outline: as §2
[10] = read-out: LC50 (the source's name)
[11] = read-out: pLC50 (the source's name) (converted)

## COc1cc(/C(=C2\O[C@@H]([C@H]3COC(C)(C)O3)[C@H]3OC(C)(C)O[C@@H]23)c2ccc3ccccc3c2)cc(OC)c1OC
SK-MEL-5 [1]
  GI50: 4.07 µM
  LC50: 51.4 µM
  TGI: 15.4 µM
MOLT-4 [2]
  LC50 (concentration killing 50% of cells): > 100 µM
  CC50: > 100 µM
MOLT-4 [2]; read-out: GI50
  GI50: > 100 µM
MOLT-4 [2]; read-out: TGI
  TGI: > 100 µM
MOLT-4 [2]; read-out: pGI50 (converted)
  GI50: 100 µM
MOLT-4 [2]; read-out: pTGI
  TGI: > 100 µM
[3]
  GI50: 4.44 µM
  TGI: 53.4 µM
  CC50: > 100 µM
SK-MEL-5 [4]
  Activity: 38.25%
HL-60(TB); read-out: GI50
  GI50: 74.9 µM
HL-60(TB); [10]
  CC50: > 100 µM
HL-60(TB); read-out: TGI
  TGI: > 100 µM
HL-60(TB); read-out: pGI50 (converted)
  GI50: 74.1 µM
HL-60(TB); [11]
  CC50: > 100 µM
HL-60(TB); read-out: pTGI (converted)
  TGI: > 100 µM
MOLT-4 [5]
  Activity: 62.4%
MCF7; read-out: GI50
  GI50: 3.69 µM
MCF7; [10]
  CC50: > 100 µM
MCF7; read-out: TGI
  TGI: 14.4 µM
MCF7; read-out: pGI50 (converted)
  GI50: 3.63 µM
MCF7; [11]
  CC50: > 100 µM
MCF7; read-out: pTGI (converted)
  TGI: 14.5 µM
OVCAR-8; read-out: GI50
  GI50: 3.69 µM
OVCAR-8; [10]
  CC50: > 100 µM
OVCAR-8; read-out: TGI
  TGI: > 100 µM
OVCAR-8; read-out: pGI50 (converted)
  GI50: 4.37 µM
OVCAR-8; [11]
  CC50: > 100 µM
OVCAR-8; read-out: pTGI
  TGI: > 100 µM
786-0 [6]
  GI50: 2.3 µM
  LC50: 8.6 µM
  TGI: 4.47 µM
786-0 [7]
  Activity: -1.42%
MDA-MB-231
  GI50: 6.28 µM
  TGI: 69.7 µM
  CC50: > 100 µM
COLO 205 [8]; read-out: GI50
  GI50: 6.97 µM
COLO 205 [8]; [10]
  CC50: > 100 µM
COLO 205 [8]; read-out: TGI
  TGI: > 100 µM
COLO 205 [8]; read-out: pGI50 (converted)
  GI50: 6.92 µM
COLO 205 [8]; [11]
  CC50: > 100 µM
COLO 205 [8]; read-out: pTGI (converted)
  TGI: > 100 µM
EKVX; read-out: GI50
  GI50: 5.59 µM
EKVX; [10]
  CC50: > 100 µM
EKVX; read-out: TGI
  TGI: > 100 µM
EKVX; read-out: pGI50 (converted)
  GI50: 5.62 µM
EKVX; [11]
  CC50: > 100 µM
EKVX; read-out: pTGI
  TGI: > 100 µM
OVCAR-4
  Activity: 25.7%
HCC 2998; read-out: GI50
  GI50: 6.47 µM
HCC 2998; [10]
  CC50: > 100 µM
HCC 2998; read-out: TGI
  TGI: > 100 µM
HCC 2998; read-out: pGI50 (converted)
  GI50: 6.46 µM
HCC 2998; [11]
  CC50: > 100 µM
HCC 2998; read-out: pTGI (converted)
  TGI: > 100 µM
ACHN; read-out: GI50
  GI50: 4.39 µM
ACHN; [10]
  CC50: > 100 µM
ACHN; read-out: TGI
  TGI: > 100 µM
ACHN; read-out: pGI50 (converted)
  GI50: 4.57 µM
ACHN; [11]
  CC50: > 100 µM
ACHN; read-out: pTGI
  TGI: > 100 µM
NCI-H23
  Activity: 46.18%
BT-549; [10]
  CC50: > 100 µM
BT-549; read-out: pGI50 (converted)
  GI50: 3.24 µM
BT-549; [11]
  CC50: > 100 µM
BT-549; read-out: pTGI (converted)
  TGI: 8.13 µM
COLO 205 [9]
  Activity: 66.91%
UACC-257
  Activity: 45.86%
NCI-H460
  Activity: 43.38%

## COc1ccc(/C(=C2\O[C@@H]([C@H]3COC(C)(C)O3)[C@H]3OC(C)(C)O[C@@H]23)c2cc(OC)c(OC)c(OC)c2)cc1O
SK-MEL-5 [1]
  GI50: 4.07 µM
  LC50: 51.4 µM
  TGI: 15.4 µM
MOLT-4 [2]
  LC50 (concentration killing 50% of cells): > 100 µM
  CC50: > 100 µM
MOLT-4 [2]; read-out: GI50
  GI50: 24.2 µM
MOLT-4 [2]; read-out: TGI
  TGI: > 100 µM
MOLT-4 [2]; read-out: pGI50 (converted)
  GI50: 24 µM
MOLT-4 [2]; read-out: pTGI
  TGI: > 100 µM
[3]
  GI50: 4.44 µM
  TGI: 53.4 µM
  CC50: > 100 µM
SK-MEL-5 [4]
  Activity: 61.79%
HL-60(TB); read-out: GI50
  GI50: 6.48 µM
HL-60(TB); [10]
  CC50: > 100 µM
HL-60(TB); read-out: TGI
  TGI: 56.8 µM
HL-60(TB); read-out: pGI50 (converted)
  GI50: 1.62 µM
HL-60(TB); [11]
  CC50: > 100 µM
HL-60(TB); read-out: pTGI (converted)
  TGI: 56.2 µM
MOLT-4 [5]
  Activity: 60.46%
MCF7; read-out: GI50
  GI50: 1.23 µM
MCF7; [10]
  CC50: > 100 µM
MCF7; read-out: TGI
  TGI: > 100 µM
MCF7; read-out: pGI50 (converted)
  GI50: 12.3 µM
MCF7; [11]
  CC50: > 100 µM
MCF7; read-out: pTGI (converted)
  TGI: > 100 µM
OVCAR-8; read-out: GI50
  GI50: 6.56 µM
OVCAR-8; [10]
  CC50: > 100 µM
OVCAR-8; read-out: TGI
  TGI: > 100 µM
OVCAR-8; read-out: pGI50 (converted)
  GI50: 8.51 µM
OVCAR-8; [11]
  CC50: > 100 µM
OVCAR-8; read-out: pTGI
  TGI: > 100 µM
786-0 [6]
  GI50: 2.3 µM
  LC50: 8.6 µM
  TGI: 4.47 µM
786-0 [7]
  Activity: 86.28%
MDA-MB-231
  GI50: 6.28 µM
  TGI: 69.7 µM
  CC50: > 100 µM
COLO 205 [8]; read-out: GI50
  GI50: 27.3 µM
COLO 205 [8]; [10]
  CC50: > 100 µM
COLO 205 [8]; read-out: TGI
  TGI: 63.7 µM
COLO 205 [8]; read-out: pGI50 (converted)
  GI50: 27.5 µM
COLO 205 [8]; [11]
  CC50: > 100 µM
COLO 205 [8]; read-out: pTGI (converted)
  TGI: 63.1 µM
EKVX; read-out: GI50
  GI50: 37.4 µM
EKVX; [10]
  CC50: > 100 µM
EKVX; read-out: TGI
  TGI: > 100 µM
EKVX; read-out: pGI50 (converted)
  GI50: 37.2 µM
EKVX; [11]
  CC50: > 100 µM
EKVX; read-out: pTGI
  TGI: > 100 µM
OVCAR-4
  Activity: 105.57%
HCC 2998; read-out: GI50
  GI50: 31.1 µM
HCC 2998; [10]
  CC50: > 100 µM
HCC 2998; read-out: TGI
  TGI: 80.4 µM
HCC 2998; read-out: pGI50 (converted)
  GI50: 30.9 µM
HCC 2998; [11]
  CC50: > 100 µM
HCC 2998; read-out: pTGI (converted)
  TGI: 81.3 µM
ACHN; read-out: GI50
  GI50: 15.4 µM
ACHN; [10]
  CC50: > 100 µM
ACHN; read-out: TGI
  TGI: > 100 µM
ACHN; read-out: pGI50 (converted)
  GI50: 15.5 µM
ACHN; [11]
  CC50: > 100 µM
ACHN; read-out: pTGI
  TGI: > 100 µM
NCI-H23
  Activity: 81.18%
BT-549; [10]
  CC50: > 100 µM
BT-549; [11]
  CC50: > 100 µM
COLO 205 [9]
  Activity: 120.67%
UACC-257
  Activity: 126.04%
NCI-H460
  Activity: 103.52%
